# Experiments:
# Format in all cases: functional
# [1] = system: MCF7; assay: Growth inhibition of human MCF7 cells after 48 hrs by sulforhodamine B assay; conditions: MCF7, 48 h
# Method in brief: (§1)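 Adherent cells in RPMI-1640 with 5% heat-inactivated FBS, 2 mM glutamine and penicillin/streptomycin at 37 °C and 5% CO₂. Plated at 1.5 × 10⁵ cells/mL (MCF-7) or 0.75 × 10⁵ cells/mL (A375-C5, NCI-H460), then incubated 24 h. Exposed 48 h to five serial dilutions from DMSO stocks (≤0.25% DMSO). SRB staining, absorbance at 492 nm. GI50 is the mean ± SEM of three independent duplicate experiments.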
# [2] = system: NCI-H460; assay: Growth inhibition of human NCI-H460 cells after 48 hrs by sulforhodamine B assay; conditions: NCI-H460, 48 h; method in brief: as §1
# [3] = Growth inhibition of human A375-C5 cells after 48 hrs by sulforhodamine B assay; conditions: A375-C5, 48 h; method in brief: as §1
SMILES,GI50 [1] [µM],GI50 [2] [µM],GI50 [3] [µM]
COC(=O)c1sc2cc(Nc3ccc(OC)c(OC)c3)cnc2c1N,30,26.2,26.3
COC(=O)c1sc2cc(Nc3ccc(OC)cc3)cnc2c1N,124,95,> 150
COC(=O)c1sc2cc(Nc3cc(OC)cc(OC)c3)cnc2c1N,> 150,> 150,> 150
COC(=O)c1sc2cc(Nc3ccc(F)cc3Br)cnc2c1N,28.9,31.3,34
COC(=O)c1sc2cc(Nc3nccc4ccccc34)cnc2c1N,> 150,> 150,> 150
COC(=O)c1sc2cc(Nc3ccccn3)cnc2c1N,> 150,> 150,> 150
COC(=O)c1sc2cc(Nc3cccnc3)cnc2c1N,82.4,49.4,> 150
COC(=O)c1sc2cc(Nc3ncccn3)cnc2c1N,> 150,> 150,> 150

# Now from value to compound, other results behind:
GI50 [1] [µM],GI50 [2] [µM],SMILES,GI50 [3] [µM]
26.3,26.3,COC(=O)c1sc2cc(Nc3ccc(OC)cc3OC)cnc2c1N,27.3
22.1,21.7,COC(=O)c1sc2cc(Nc3cc(OC)ccc3Cl)cnc2c1N,25.8
28.9,30.9,COC(=O)c1sc2cc(Nc3ccccc3Br)cnc2c1N,34.1
6,6.4,COC(=O)c1sc2cc(Nc3nc4ccccc4s3)cnc2c1N,3.5
18.1,15.8,COC(=O)c1sc2cc(Nc3ccc4[nH]ccc4c3)cnc2c1N,17.3
0.0433,0.0356,COc1cccc2c1C(=O)c1c(O)c3c(c(O)c1C2=O)C[C@@](O)(C(=O)CO)C[C@@H]3O[C@H]1C[C@H](N)[C@H](O)[C@H](C)O1 [DOXORUBICIN],0.13
